Consider 1 molecule from ChEMBL document CHEMBL3525966, “Compartmental and enzyme kinetic modeling to elucidate the biotransformation pathway of a centrally acting antitrypanosomal prodrug” (Drug Metab Dispos, 2013).

For one data set, the target named is T1, Cytochrome P450 2D26 (Rattus norvegicus, UniProt P10634).
T1 sequence (P10634 whole entry): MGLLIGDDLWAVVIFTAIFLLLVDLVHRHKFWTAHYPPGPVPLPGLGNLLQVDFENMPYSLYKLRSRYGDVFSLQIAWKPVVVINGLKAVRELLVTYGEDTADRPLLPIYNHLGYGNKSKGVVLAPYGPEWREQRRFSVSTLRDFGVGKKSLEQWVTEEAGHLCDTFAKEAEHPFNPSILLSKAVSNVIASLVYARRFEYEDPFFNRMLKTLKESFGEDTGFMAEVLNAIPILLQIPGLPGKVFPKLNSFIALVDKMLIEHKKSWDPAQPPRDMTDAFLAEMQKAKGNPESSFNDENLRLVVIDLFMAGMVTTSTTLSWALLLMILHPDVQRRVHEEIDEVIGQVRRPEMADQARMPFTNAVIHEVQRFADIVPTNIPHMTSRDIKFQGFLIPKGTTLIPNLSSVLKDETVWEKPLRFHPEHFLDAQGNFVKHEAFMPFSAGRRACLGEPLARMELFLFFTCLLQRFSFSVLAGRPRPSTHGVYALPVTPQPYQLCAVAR
Nature of the data set: Prodrug conversion assessed as rat recombinant CYP2D2-mediated (Z)-N'-hydroxy-6-(5-(5-((Z)-N'-methoxycarbamimidoyl)pyridin-2-yl)furan-2-yl) nicotinimidamide formation at 5 uM after 180 mins incubation by HPLC-UV chromatogram. The data set is classed as ADME. Conditions: recombinant enzyme, 15 min, in the assay text read “15 mins” for “180 mins”. Put shortly:
(§1)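 Insect-cell-expressed human or rat P450 (with NADPH-P450 reductase, some also with cytochrome b5) at 0.1 pmol/µL in 100 mM potassium phosphate pH 7.4 with 10 mM MgCl2. DB868 (for M1) or M1 (for M2) was added at 5 µM (0.5% DMSO) and started with 2 mM NADPH. Stopped after 15 min with ice-cold acetonitrile, then HPLC-UV. Duplicate incubations.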

The subject of data set [1] is Liver microsome. Kind of data set: Drug metabolism in rat liver microsomes assessed as (Z)-N'-hydroxy-6-(5-(5-((Z)-N'-methoxycarbamimidoyl)pyridin-2-yl)furan-2-yl nicotinimidamide formation measured per mg of protein by HPLC-MS/MS analysis. The data set is classed as ADME. An outline of the steps:
(§2)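 M1 formation kinetics: HLM or RLM (0.5 mg/mL) in phosphate pH 7.4 with MgCl2, DB868 0.1–100 µM, started with 2 mM NADPH. Run 5 min (HLM) or 10 min (RLM) under initial-rate conditions (<20% consumption) in triplicate. Quantified by HPLC/MS/MS with d6-DB868 internal standard. Fitted to a one-enzyme (HLM) or two-enzyme (RLM) Michaelis–Menten model; Clint = Vmax/Km.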
(In general: Liver microsomes are a subcellular fraction often used to study metabolism.)

Data set [2] has as its system Liver microsome. Kind of data set: Intrinsic clearance in human liver microsomes assessed as (Z)-N'-hydroxy-6-(5-(5-((Z)-N'-methoxycarbamimidoyl)pyridin-2-yl)furan-2-yl nicotinimidamide formation measured per mg of protein by HPLC-MS/MS analysis. Format: ADME. Put shortly: as §2
Data set [3] deals with Liver microsome. Nature of the data set: Drug metabolism in rat liver microsomes assessed as (Z)-N'-hydroxy-6-(5-(5-((Z)-N'-methoxycarbamimidoyl)pyridin-2-yl)furan-2-yl nicotinimidamide formation measured by HPLC-MS/MS analysis. The data set is classed as ADME. An outline of the steps: as §2
The next data set deals with T2, Cytochrome P450 1A2 (Rattus norvegicus, UniProt P04799).
T2 sequence (P04799 whole entry): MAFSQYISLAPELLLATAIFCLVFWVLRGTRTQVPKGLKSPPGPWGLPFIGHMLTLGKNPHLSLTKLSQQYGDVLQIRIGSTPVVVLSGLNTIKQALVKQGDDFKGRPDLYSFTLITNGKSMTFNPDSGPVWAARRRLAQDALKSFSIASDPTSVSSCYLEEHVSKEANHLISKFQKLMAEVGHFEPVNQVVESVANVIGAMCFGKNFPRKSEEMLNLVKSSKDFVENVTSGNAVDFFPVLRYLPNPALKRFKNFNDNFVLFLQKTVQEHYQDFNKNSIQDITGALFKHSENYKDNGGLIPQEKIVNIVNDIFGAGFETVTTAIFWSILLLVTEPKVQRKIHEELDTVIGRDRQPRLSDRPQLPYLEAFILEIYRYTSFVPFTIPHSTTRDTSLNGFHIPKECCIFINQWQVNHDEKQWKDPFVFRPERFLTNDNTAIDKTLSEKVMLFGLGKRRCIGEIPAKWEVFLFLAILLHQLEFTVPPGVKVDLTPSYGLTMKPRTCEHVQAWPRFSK
Nature of the data set: Prodrug conversion assessed as rat recombinant CYP1A2-mediated (3Z,3'Z)-6,6'-(furan-2,5-diyl)bis(N'-hydroxynicotinimidamide) formation at 5 uM after 180 mins incubation by HPLC-UV chromatogram. Conditions: recombinant enzyme, 15 min, in the assay text read “15 mins” for “180 mins”. The data set is classed as ADME. Put shortly:
as §1

The nature of data set [4]: Drug metabolism in sandwich-cultured human hepatocytes assessed as (3Z,3'Z)-6,6'-(furan-2,5-diyl)bis(N'-hydroxynicotinimidamide) at 10 uM after 4 hrs of incubation by HPLC-MS/MS analysis. The data set is classed as ADME, cell-based, Hepatocyte. Put shortly:
(§3)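 Sandwich-cultured hepatocytes were used on day 5 (human) or day 4 (rat) and rinsed with warm phenol-red-free DMEM. They were then exposed to 10 µM DB868 (0.1–0.2% DMSO) at 37°C. Medium and methanol/water cell lysates were collected at 0.5, 2, 4 and 24 h. Analytes were quantified by HPLC/MS/MS with deuterated internal standards; protein by Bradford. Replicates: 6 (human) or 4 (rat).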

Another data set deals with Hepatocyte. Nature of the data set: Biotransformation in sandwich-cultured human hepatocytes assessed as depletion of compound at 10 uM after 4 hrs of incubation by HPLC-MS/MS analysis. Format: ADME, cell-based. Put shortly:
as §3

Data set [5] can be described thus: Drug metabolism in sandwich-cultured human hepatocytes assessed as (Z)-6-(5-(5-carbamimidoylpyridin-2-yl)furan-2-yl)-N' methoxynicotinimidamide at 10 uM after 4 hrs of incubation by HPLC-MS/MS analysis. Format: ADME, cell-based, Hepatocyte. An outline of the steps: as §3
The test system of data set [6] is Liver microsome. Nature of the data set: Prodrug conversion in human liver microsomes assessed as depletion of compound at 10 uM after 180 mins incubation by HPLC-UV chromatography. The data set is classed as ADME. Conditions: 3 h. An outline of the steps: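 HLM or RLM (0.5 mg/mL) were incubated in triplicate in 100 mM phosphate pH 7.4 with 10 mM MgCl2 and an NADPH-regenerating system (1 mM NADP+, glucose 6-phosphate, G6PDH). DB868 was 10 µM. Sampled up to 180 min. Prodrug and metabolites were measured by HPLC-UV at 359 nm and expressed relative to initial prodrug; DB829 LLOQ 50 nM.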

A word on the Vmax: it is the top rate of the reaction or transport when substrate is in excess. What is called Km is the substrate concentration at which the rate is half of its maximum. On to `CO/N=C(\N)c1ccc(-c2ccc(-c3ccc(/C(N)=N/OC)cn3)o2)nc1.Cl`, for which the Drug metabolism result is recorded as “metabolite_detected” on Cytochrome P450 2D26; “metabolite_detected” on Cytochrome P450 1A2; “metabolite_detected” in data set [4]; “metabolite_detected” in the data set with Hepatocyte; “metabolite_detected” in data set [5]; 100% in the data set with Liver microsome [6]. In addition, the maximum rate (Vmax) in the data set on Liver microsome [1] is reported as 12 pmol/min. Besides, in the data set with Liver microsome [2], the CLint was found to be 31 µL/min/mg. In the data set with Liver microsome [3], the Km was found to be 0.5 µM.
